Compound activity from PubChem.
Ecoli WT expand: growth inhibitors of E. coli BW25113 wild type; OD600 absorbance; growth inhibition, % at 100 µM; 98,000 compounds, 0.15% hits;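 active means growth inhibition above about 50% at one test dose, limit read from the data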;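 further: growth measured after 20 h incubation at 37 °C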
CYP2C19 inh: human CYP2C19 inhibition | P33261 | CYP2C19 Supersomes, luciferin-H EGE luminescence, 30 min | 96,000 compounds, 21% hits | inhibition, % at 5 µM;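 active means CYP2C19 inhibition above a set limit at 5 µM in the primary screen, cut at about 50% in these data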
tolC growth inh: blocks growth of E. coli BW25113 tolC mutant; OD615; growth inhibition, % at 10 µM (by protocol); 65,000 compounds, 2.2% hits;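 active means growth inhibition at or above a cutoff equal to the mean over every tested compound plus 3 SD, cut at about 60% in these data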;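 further: growth measured after 20 h incubation at 37 °C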
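Material: E. coli BW25113 ΔtolC::kan, tolC deletion mutant strain. Measure: percent growth inhibition. Schedule: 37 °C, 20 h exposure. Doses: single-point testing at 10 µM. Signal: A615 absorbance measurement. Buffer or medium: kanamycin-containing LB broth (50 µg/mL).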
CYP2C19 act: cytochrome P450 2C19 (human) activation; recombinant CYP2C19, luciferin-H EGE luminescence; hits give high values; 0 = fully inhibited enzyme, 1 = untreated enzyme; activation factor at 5 µM; 96,000 tested, under 10 active;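 active means activation factor of at least 2 at 5 µM in the primary screen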
CYP2C9 inhib: inhibitors of human CYP2C9 | 96,000 compounds, 20% hits | AID 777 | P11712 | CYP2C9 Supersomes, luciferin-H conversion, luminescence | inhibition, % at 5 µM;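 active means blocking of liver enzyme CYP2C9 beyond about 50% at 5 µM, limit read from the data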
Target sequence (P11712 whole entry, looked up): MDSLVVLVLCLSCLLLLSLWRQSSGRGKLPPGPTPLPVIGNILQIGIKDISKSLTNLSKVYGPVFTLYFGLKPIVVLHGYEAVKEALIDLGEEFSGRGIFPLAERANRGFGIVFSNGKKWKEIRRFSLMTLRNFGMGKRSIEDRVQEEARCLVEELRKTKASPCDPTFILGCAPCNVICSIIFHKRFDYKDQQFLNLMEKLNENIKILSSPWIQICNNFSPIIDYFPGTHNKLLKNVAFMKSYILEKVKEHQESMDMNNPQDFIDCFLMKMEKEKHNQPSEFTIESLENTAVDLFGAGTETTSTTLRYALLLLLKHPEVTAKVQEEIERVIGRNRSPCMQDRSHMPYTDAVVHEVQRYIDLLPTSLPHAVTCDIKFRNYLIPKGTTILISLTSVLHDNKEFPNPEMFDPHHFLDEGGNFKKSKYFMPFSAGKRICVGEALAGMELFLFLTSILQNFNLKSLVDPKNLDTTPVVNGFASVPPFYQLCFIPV
CYP2C9 activ: activators of human CYP2C9. 96,000 compounds, 1.4% hits. activation factor at 5 µM. P11712. recombinant CYP2C9, luciferin-H conversion, luminescence; hits give high values; factor 1 = untreated enzyme, 0 = blocked;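 active means activation factor of 2 or more for CYP2C9 at a 5 µM dose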
Hits are given with their value; – = inactive; · = no result given. Hits are enriched below; roughly 29% of the tested compounds scored in any of these assays.

SMILES | Ecoli WT expand | CYP2C19 inh | tolC growth inh | CYP2C19 act | CYP2C9 inhib | CYP2C9 activ
CC(Cc1ccccc1)NC(=O)CSc1nc2nc3c(cc2c(=O)n1-c1ccccc1)COC(C)(C)C3 (stereo not given) | – | – | · | – | – | –
Cc1cccc(N2C(=O)CC(N3CCN(c4ccccc4)CC3)C2=O)c1 (stereo not given) | – | – | · | – | – | –
OCc1nc2ccccc2n1C/C=C/c1ccccc1 | – | 91.6 | – | – | 59.6 | –
COc1ccccc1C(=O)Nc1ccccc1SC | – | – | – | – | – | –
CSC1=C(C#N)C(C)CC(=O)N1 (stereo not given) | · | · | – | · | · | ·
CCC1(C)Cc2ccccc2-c2nc(NCCCO)n(-c3ccccc3)c(=O)c21 (stereo not given) | – | 51 | · | – | – | –
C=CCn1c(SCCOc2ccc(OC)cc2)nnc1C(C)NC(=O)Cc1ccc(OC)cc1 (stereo not given) | – | 76.7 | · | – | 67.8 | –
O=C(CC1Oc2ccccc2NC1=O)NCc1ccccc1 (stereo not given) | – | 66 | – | – | – | 2
COc1ccccc1N=C(C)C1=C(O)CSC1=O | – | 64 | – | – | – | –
CCOC(=O)C(C)Sc1ncc(OC)c(Sc2ccc(Cl)cc2)n1 (stereo not given) | – | – | · | – | 82.6 | –
COc1ccccc1CNC(=O)c1cc2c(C)nn(Cc3ccc(F)cc3)c2s1 | – | – | · | – | 78 | –
CCOC(=O)C1=C(C)OC(N)=C(C#N)C1c1ccoc1 (stereo not given) | – | 54 | – | – | – | –
O=C(c1ccco1)N1CCN(C(=O)c2cnn3c2NC(c2cccs2)CC3C(F)(F)F)CC1 (stereo not given) | – | – | – | – | – | –
CN(C(=O)CSc1nc2c(c(=O)[nH]1)CCCC2)C1CCCCC1 | – | – | – | – | 69.3 | –
Cc1ccc(O)c(C(=O)c2cnn(C(=O)Cc3csc(C)n3)c2)c1 | – | – | – | – | 77 | –
CCOC(=O)C(NC(=O)c1ccc(OC)cc1)(OCC1(CC)COC1)C(F)(F)F (stereo not given) | – | – | – | – | 63 | –
Clc1ccc(C2Nc3ccccc3-n3cccc32)cc1 (stereo not given) | – | – | – | – | – | –
COCCCn1c(SCc2cc(=O)[nH]c3ccccc23)nnc1-c1ccco1 | – | – | – | – | – | –
CC1CCC(C(C)C)C2=C1C(C#N)(C#N)C(C#N)(C#N)C(c1ccccc1)N2 (stereo not given) | – | – | · | – | 70 | –
O=C(CN1CCC(n2nnc3ccccc32)CC1)NCc1cccs1 | – | – | – | – | – | –
CCOc1ccc(N/C=C/C(=O)c2ccc(C)cc2)c([N+](=O)[O-])c1 | – | – | · | – | – | –
Cc1ccc(C)c(/C(O)=C2\C(=O)C(=O)N(Cc3cccnc3)C2c2cccnc2)c1 (stereo not given) | – | – | – | – | 51 | –
CCOC(=O)c1cccc(N2C(=O)c3ccccc3S2(=O)=O)c1 | – | 56.4 | – | – | 68.4 | –
CCn1cc(C(=O)N2CC(C)CC(C)C2)c(=O)c2cc(S(=O)(=O)N3CCOCC3)ccc21 (stereo not given) | – | – | – | – | – | –
COc1cccc(NC(=O)c2oc3ccccc3c2NC(=O)c2ccc3c(c2)OCO3)c1 | – | – | – | – | – | –
SMILES | Ecoli WT expand | CYP2C19 inh | tolC growth inh | CYP2C19 act | CYP2C9 inhib | CYP2C9 activ
Nc1nnc(SCc2ccc(F)cc2)s1 | – | 70 | – | – | – | –
CN1CCN(CCOc2cccc(Cl)c2)CC1 | – | – | · | – | – | –
C=CCn1c(N)c(C(=O)OC(C)(C)C)c2nc3ccccc3nc21 | – | 63 | – | – | 77 | –
OC(COc1ccc2c(c1)CCC2)Cn1cnc2ccccc21 (stereo not given) | – | – | – | – | – | –
O=[N+]([O-])c1ccc(Cl)c(/C=N/N2CCN(c3ccccc3)CC2)c1 | – | – | · | – | – | 2.9
COc1ccc(Cn2c(/C=C/c3ccccc3)nc3ccccc32)cc1 | – | – | · | – | 91 | –
COCCCNC(=O)CS(=O)Cc1nc(-c2cccc(OC)c2)oc1C (stereo not given) | – | – | – | – | – | –
CCCOc1ccccc1NC(=O)c1ccc(N)cc1 | – | – | – | – | – | 2.7
CSCCC(NC(N)=O)C(=O)NCc1ccc(Cl)cc1 (stereo not given) | – | – | · | – | – | –
CCOc1ccc(NC2c3ccccc3C(=O)N2Cc2ccco2)cc1 (stereo not given) | – | – | – | – | 74 | –
O=C(CSc1nnc(-c2ccccn2)n1Cc1ccco1)Nc1ccc2c(c1)OCO2 | – | – | · | – | – | –
O=C(c1cc2ccccc2oc1=O)N1CCN(Cc2ccc3c(c2)OCO3)CC1 | – | – | – | – | – | –
Cc1oc2c(cc(NS(=O)(=O)c3ccc4c5c(cccc35)C(=O)N4)c3ccccc32)c1C(=O)OC(C)C | – | – | · | – | 89 | –
CCOC(=O)c1sc(NC(=O)CSc2nnc(Cc3ccccc3)o2)c(C#N)c1C | – | – | – | – | 90 | –
CC(=O)c1ccc(NC(=O)C2(c3ccccc3)CCOCC2)cc1 | – | – | · | – | 50.4 | –
CCN(CC(O)Cn1c2ccccc2c2ccccc21)S(=O)(=O)c1ccc(C)cc1 (stereo not given) | – | 98.9 | · | – | 89.7 | –
Cc1cc(C(=O)CSc2nnc(Nc3ccccc3)s2)c(C)n1CC1CCCO1 (stereo not given) | – | – | – | – | – | –
CCn1c(SC)nnc1-c1c[nH]c2ccccc12 | – | 72 | – | – | – | –
Cc1[nH]c(=O)[nH]c(=O)c1S(=O)(=O)N1CCCC(C(=O)N2CCC(Cc3ccccc3)CC2)C1 (stereo not given) | – | 52.8 | – | – | – | –
CC(C)(C)NC(=O)C(c1ccccn1)N(C(=O)c1ccc2c(c1)OCCO2)C1CCCC1 (stereo not given) | – | – | – | – | – | –
Cn1c(-n2c(-c3ccco3)nc3ccccc3c2=O)nc2ccccc21 | – | – | – | – | – | –
O=C1CC(N2CCC(O)(c3ccc(Cl)cc3)CC2)C(=O)N1Cc1ccc(N2CCCC2=O)cc1 (stereo not given) | – | 80 | – | – | – | –
[O-][n+]1onc2c1CCC1N(O)C(c3ccccc3)CC21O (stereo not given) | – | – | – | – | – | –
O=C(NCc1ccco1)C1CC(=O)N(c2ccc(O)cc2)C1 (stereo not given) | – | – | – | – | – | 2.5
CC(C)Cc1cc(C(=O)Nc2cc(Cl)ccc2Cl)no1 | – | – | – | – | – | 2.6
SMILES | Ecoli WT expand | CYP2C19 inh | tolC growth inh | CYP2C19 act | CYP2C9 inhib | CYP2C9 activ
O=C(NCc1ccc2c(c1)OCO2)c1ccc(COc2cc(Cl)ccc2Cl)o1 | – | 57 | · | – | 94 | –
C/C(Nc1ccc(F)cc1)=C(/C#N)C(N)=O | – | – | – | – | – | –
COc1cc(C2c3c(oc4ccccc4c3=O)C(=O)N2Cc2ccco2)ccc1O (stereo not given) | – | – | · | – | – | –
Cc1[nH]n(-c2ccccc2)c(=O)c1/C=N/Nc1nncc(-c2ccccc2)n1 | 93 | 59 | · | – | 82 | –
COC(=O)c1ccccc1NC(=O)CN1CCC(C(=O)c2ccc3c(c2)OCCO3)CC1 | – | 81 | – | – | 78 | –
Cc1cc(N2C(=O)CC(N3CCN(c4ccc(C(=O)c5cccs5)cc4)CC3)C2=O)no1 (stereo not given) | – | – | – | – | 59 | –
